{"source": "paper PMC6146380", "about": "(Acta Pharmaceutica Sinica. B, 2018)", "key": {"A549 cells [1]": {"tested_on": "A549 cells", "test": "MTT cytotoxicity assay", "type": "cell-based, human", "conditions": "read-out: IC50 (in vitro cytotoxicity)", "summary_of_the_method": "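A549 cells seeded at 5 × 10³/well in DMEM with 10% FBS and antibiotics, preincubated 24 h at 37 °C, 5% CO₂. Test drug in PBS added at various concentrations for 48 h; untreated controls received fresh medium. MTT (5 mg/mL stock) added for 4 h, formazan dissolved in DMSO, absorbance read at 490 nm. Triplicate measurements.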"}, "HUVEC": {"tested_on": "HUVEC", "test": "Cellular uptake of FITC-labeled peptides by flow cytometry, HUVEC", "type": "cell-based, human", "conditions": "5 × 10^−6 mol/L, 4 h", "summary_of_the_method": "(§1)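 Cells grown in DMEM with 10% FBS at 37 °C, 5% CO₂. Seeded at 8 × 10⁴ cells/well and incubated overnight. FITC-labeled peptides (N-terminal Cys–maleimide-FITC) added at a final 5 × 10⁻⁶ mol/L for 4 h. Cells then trypsinized, centrifuged, resuspended in PBS and analysed by flow cytometry. Fluorescence signal compared between labeled peptides.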"}, "A549 cells [2]": {"tested_on": "A549 cells", "test": "Cellular uptake of FITC-labeled peptides by flow cytometry, A549", "type": "cell-based, human", "conditions": "5 × 10^−6 mol/L, 4 h", "summary_of_the_method": "as §1"}, "C6 cells": {"tested_on": "C6 cells", "test": "Cellular uptake of FITC-labeled peptides by flow cytometry, C6", "type": "cell-based, rat", "conditions": "5 × 10^−6 mol/L, 4 h", "summary_of_the_method": "as §1"}, "U87 cells": {"tested_on": "U87 cells", "test": "Cellular uptake of FITC-labeled peptides by flow cytometry, U87", "type": "cell-based, human", "conditions": "5 × 10^−6 mol/L, 4 h", "summary_of_the_method": "as §1"}}, "note": "Counter-ions that a name gives are not always drawn. Like-named read-outs stand apart in the source and are kept apart here.", "data": [{"compound": "N.N.O=C([O-])C1(C(=O)[O-])CCC1.[Pt+2]", "note": "[carboplatin]", "values": [{"measurement": "IC50", "setting": "A549 cells [1]; A549 cells, MTT assay, 48 h treatment, triplicate", "result": 138, "unit": "µM"}]}, {"compound": "Nc1ccn([C@@H]2O[C@H](CO)[C@@H](O)C2(F)F)c(=O)n1", "note": "[gemcitabine, Gemcitabine hydrochloride]", "values": [{"measurement": "IC50", "setting": "A549 cells [1]; Homo sapiens, A549, 48 h", "result": 4.83, "unit": "µM"}]}, {"compound": "FITC-D(CRGERPPR)", "values": [{"measurement": "mean fluorescent intensity, times higher than that of FITC-CRGERPPR", "setting": "HUVEC", "result": "~13.1", "unit": "times"}, {"measurement": "mean fluorescent intensity, times higher than that of FITC-D(CRPPREGR)", "setting": "HUVEC", "result": 5.7, "unit": "times"}, {"measurement": "FITC-positive ratio, times higher than that of FITC-CRGERPPR", "setting": "A549 cells [2]", "result": 1.6, "unit": "times"}, {"measurement": "FITC-positive ratio, times higher than that of FITC-D(CRPPREGR)", "setting": "A549 cells [2]", "result": 1.3, "unit": "times"}, {"measurement": "mean fluorescent intensity, times higher than FITC-D(CRPPREGR)", "setting": "C6 cells", "result": 2.9, "unit": "times"}, {"measurement": "mean fluorescent intensity, times higher than that of FITC-CRGERPPR", "setting": "C6 cells", "result": 5.4, "unit": "times"}, {"measurement": "mean fluorescent intensity, times higher than FITC-D(CRPPREGR)", "setting": "U87 cells", "result": 3.5, "unit": "times"}, {"measurement": "mean fluorescent intensity, times higher than that of FITC-CRGERPPR", "setting": "U87 cells", "result": 3.3, "unit": "times"}]}]}
